Consider 24 molecules from PubChem BioAssay.

Structures are written as SMILES. The list shows a part of the results. Values without a mark were called inactive. Active and inactive are the calls of the source. Cut-off read from the data, not from the text of the source: active = activation above about 33%; inactive = the rest.

This assay in a line: activators of apoptotic CHOP UPR arm, confirmation, cell-based, CHO-CHOP luciferase reporter, single concentration (AID 463112).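 Note: 0% = DMSO wells and 100% = tunicamycin 10 µg/mL wells.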 To be noted: CHO-CHOP cells, CHOP-luciferase reporter luminescence; at 10 µM; active compounds read high; percent of tunicamycin response, DMSO as zero. The gist of the method: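 Assay system: CHO-CHOP luciferase reporter cell line | Compound: Single dose of 10 µM compound, 0.5% DMSO final | Timing: 6 h compound treatment, 37 °C | Technique: Steady-Glo luciferase luminescence | Benchmarks: High control tunicamycin 10 µg/mL, low control DMSO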
With `CC(C)(C)Nc1nc(-c2ccccn2)nc2ccccc12`, the activation is 20.4%.

As to `COc1ccc(C(=O)NCC(=O)N/N=C/c2ccc([N+](=O)[O-])o2)cc1OC`, the activation was 35.6% (active).

As to `O=[N+]([O-])c1ccc(C=Nc2ccc(Cl)cc2Cl)s1`, the activation is 74.2% (active). Turning to `Cc1cccc(Nc2nc3c(S(=O)(=O)c4ccccc4)nnn3c3ccccc23)c1C`, the activation was 128% (active). With `Nc1nc(CC(=O)CSc2ccc(Cl)cc2)nc(Nc2ccc(F)cc2)n1`, the activation is 40% (active). With `S=C1SCN(CCN2CCOCC2)CN1Cc1ccccc1`, the activation is 102% (active). Then `Nc1ccccc1SC(C[N+](=O)[O-])c1ccccc1` (centres undefined), with -9.65%. Then `CCOc1ccc2nc(Cl)c(C3CC(c4ccccc4)=NN3C(=O)c3cccs3)cc2c1` (centres undefined), with -1.15%; and `Cc1ccc(Cc2cnc(NC(=O)/C(C#N)=C/c3ccc(-c4cccc([N+](=O)[O-])c4)o3)s2)cc1`, with 61.4% (active); and `O=C1Nc2ccc(Br)cc2/C1=N/N=C/C1=C(N2CCOCC2)C(=C\c2ccccc2)/CC1`, with 53.4% (active). Then `COc1cccc2sc(Nc3nc(C)c(C(C)=O)s3)nc12`, with 58.5% (active); and `Cc1cccc(CS(=O)(=O)c2ncc(Cl)c(C(=O)Nc3ccc(F)cc3)n2)c1`, with 88.1% (active); and `Cc1cc(C(=O)CCl)c(C)n1CC1COc2ccccc2O1` (centres undefined), with 60.3% (active). As for `N#Cc1cccc(NC(=O)COC(=O)c2ccccc2C(=O)c2ccc(Cl)c([N+](=O)[O-])c2)c1`, the activation is 26.1%.

For the molecule `CCOC(=O)c1sc(NC(=O)CCN2CCOCC2)c(C(=O)OCC)c1C`, the activation was -1.25%. The figure for `CCOC(=O)c1cnc(Nc2nc3ccccc3o2)nc1CSC(=S)N1CCCCC1` is 92.7% (active). Turning to `CC(C)(C)C(=O)OCc1nc(-c2ccc(O)c(O)c2)cs1`, the activation is 144% (active). `CN(C)CCCn1c(SCc2ccc(Cl)cc2)nnc1-c1ccncc1`: the activation was -0.025%.

For `O=C1CC(c2cccc(Cl)c2)CC(O)=C1C=Nc1ccccc1` (centres undefined), the activation is 70.8% (active). Then `CC1CC2=C(CC1/C=N/NC(N)=S)C(C)(C)CCC2` (centres undefined), with 29.4%. Take `COC(=O)c1ccc(C(=O)Nc2cc(Cl)ccc2Cl)cc1NC(=O)c1ccccc1C`: the activation is 10.6%. Then `CSc1nnc(NC(=O)c2nc(S(=O)(=O)Cc3ccc(C)cc3)ncc2Cl)s1`, with 87% (active); and `CC1(C)CCSC(/C=C/c2ccccc2)=N1`, with 68% (active). For the molecule `CSc1nc(-c2ccccc2)nc(C(Cl)Cl)n1`, the activation was 28.5%.
